Screening results: PubChem, The Scripps Research Institute Molecular Screening Center
OX1R antag-1: human HCRTR1 antagonism; O43613; CHO/OX1R cells, Fluo-8 calcium fluorescence, orexin A; AID 434989; 0.43% of 330,000 active; inhibition, % at 5 µM;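 active = inhibition above its plate's threshold, mean inhibition of all tested compounds on the plate plus 3 SD, cut at about 37% in these data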;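 note: 0% = orexin A challenge wells and 100% = SB-334867-A antagonist wells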
OX1R antag-2: blocks the human orexin 1 receptor. O43613. OX1R-expressing cells, FRET antagonist read-out. inhibition, % at 6.6 µM. 1.8% of 330,000 active. AID 485270; in the data active = inhibition mostly above about 38%, no sharp cut-off; inactive = mostly below about 40%;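 note: 0% = agonist challenge alone and 100% = reference antagonist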
TRPN1 ag: zebrafish TRPN1 (NompC) channel agonism; activation, % at 3 µM; AID 1424; HEK293 zebrafish TRPN1-YFP, Fluo-8 calcium fluorescence; 100% = response to 87 µM carbachol; 0.18% of 220,000 active;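 active = activation above its plate's cutoff, the mean activation of test wells on that plate plus 3 SD, cut at about 19% in these data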;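 note: 0% = DMSO alone and 100% = 87 µM carbachol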
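System: zebrafish TRPN1-YFP in HEK293 cells / Dosing: 3 µM single point / Timing: dye loading 1 h at 37 °C, then 30 min room temperature / Signal: Fluo-8 calcium fluorescence, excitation 470-495 nm, emission 515-575 nm / Read-out basis: percent activation from peak over basal fluorescence ratio, control-normalized / Control set: high carbachol 87 µM, low DMSO alone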
CHO parental Ca: counter-screen: ATP calcium response change in parental CHO cells. parental CHO-K1, ATP-induced calcium, Fluo-8 fluorescence. 0.63% of 330,000 active. AID 463079. inhibition, % at 5.6 µM;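 active = inhibition above that plate's mean sample inhibition plus 3 SD, cut at about 26% in these data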;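 note: 0% = ATP-challenged DMSO wells and 100% = DMSO wells without ATP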
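Material – parental CHO cells · Reagent – ATP stimulus · Compound – single nominal dose of 5.6 µM per compound · Detection – Fluo-8 fluorescence · Read-out basis – percent inhibition of calcium signal · Controls – ATP-challenged DMSO wells low, unchallenged DMSO wells high · Repeats – no replicates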
TRPML3 agonist: agonists of human TRPML3 channel | Q8TDD5 | HEK293 TRPML3-YFP, Fluo-8 calcium fluorescence; 100% = the carbachol control signal | activation, % at 3 µM | 0.29% of 220,000 active;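 active = activation above its plate's cutoff, the mean activation of the plate's test wells plus 3 SD, cut at about 12% in these data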;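 note: 0% = DMSO only wells and 100% = carbachol wells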
Target sequence (Q8TDD5 whole entry, looked up): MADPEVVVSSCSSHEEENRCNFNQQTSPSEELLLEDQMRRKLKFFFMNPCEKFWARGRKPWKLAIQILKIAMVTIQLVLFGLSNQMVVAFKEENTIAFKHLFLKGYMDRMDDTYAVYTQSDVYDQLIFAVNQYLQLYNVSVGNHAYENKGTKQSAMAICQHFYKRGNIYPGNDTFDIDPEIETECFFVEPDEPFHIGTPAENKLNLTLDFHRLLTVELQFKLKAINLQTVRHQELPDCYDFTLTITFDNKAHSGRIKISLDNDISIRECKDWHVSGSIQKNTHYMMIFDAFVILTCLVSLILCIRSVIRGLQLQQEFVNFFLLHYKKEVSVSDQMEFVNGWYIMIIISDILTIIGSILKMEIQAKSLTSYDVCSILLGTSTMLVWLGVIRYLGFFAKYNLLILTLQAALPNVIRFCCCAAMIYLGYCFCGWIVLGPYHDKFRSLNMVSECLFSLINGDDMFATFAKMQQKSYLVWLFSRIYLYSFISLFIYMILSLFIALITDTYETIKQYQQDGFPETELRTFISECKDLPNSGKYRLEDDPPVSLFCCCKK
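Test system – HEK293 line with stable expression of human TRPML3-YFP channel · Control set – carbachol 87 µM final as high control (100%), DMSO as low control (0%) · Signal – Fluo-8 calcium dye fluorescence, ex 470-495, em 515-575 nm · Incubation – 1-h 37 °C dye load, 5-s basal, 120-s post-compound reads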
* = called active by the depositor. Rows were chosen to be rich in hits. Some 2.5% of all compounds tested hit in one or more screens of this group.

Results for COc1ccc2[nH]cc(CCNC(=O)CS(=O)(=O)Cc3ccccc3)c2c1 ?
OX1R antag-1: -5; OX1R antag-2: 18; CHO parental Ca: 0

What do the screens show for `O=C(CCCc1ccccc1)NCc1ccccc1Cl`?
OX1R antag-1: -18; OX1R antag-2: 22; CHO parental Ca: -8

How did CCn1cc(/C=C(\NC(=O)c2ccc(OC)cc2)C(=O)N2CCOCC2)c2ccccc21 do in these assays?
OX1R antag-1: -33; OX1R antag-2: 15; CHO parental Ca: -11

Results for CC(=O)c1c(C)[nH]c(C(=O)CSc2nc3ccccc3n2C)c1C ?
OX1R antag-1: 78*; OX1R antag-2: 108*; TRPN1 ag: 10; CHO parental Ca: 51*; TRPML3 agonist: 3

Results for CCOc1cc(/C=N/Nc2nnc(C)n2N)ccc1O ?
OX1R antag-1: -15; OX1R antag-2: 61*; CHO parental Ca: -6

What do the screens show for `O=C1C2C3C=CC(C3)C2C(=O)N1Nc1ccc([N+](=O)[O-])cc1[N+](=O)[O-]` (centres undefined)?
OX1R antag-1: 0; OX1R antag-2: 38; CHO parental Ca: -16

What do the screens show for `O=C(CNC(=O)c1ccco1)OCC(=O)c1ccc([N+](=O)[O-])cc1`?
OX1R antag-1: -10; OX1R antag-2: 41*; CHO parental Ca: -7

How did O=C(Cn1cnc([N+](=O)[O-])n1)N/N=C/c1cc(Cl)ccc1O do in these assays?
OX1R antag-1: 9; OX1R antag-2: 19; TRPN1 ag: 0; CHO parental Ca: -2; TRPML3 agonist: 0

Results for O=C(NCC1CCCO1)c1cccc(Oc2ccc([N+](=O)[O-])cc2Cl)c1 (centres undefined) ?
OX1R antag-1: -13; OX1R antag-2: 9; TRPN1 ag: 3; CHO parental Ca: -15; TRPML3 agonist: 1

How did Fc1cccc2sc(Nc3nnc(-c4ccco4)o3)nc12 do in these assays?
OX1R antag-1: 29; OX1R antag-2: 44; TRPN1 ag: 2; CHO parental Ca: 41*; TRPML3 agonist: 1

What do the screens show for `CC(=O)Nc1ccc(Sc2ncccc2C(=O)Nc2ccc(F)cc2)cn1`?
OX1R antag-1: 101*; OX1R antag-2: -1; TRPN1 ag: 46*; CHO parental Ca: 72*; TRPML3 agonist: 35*

What do the screens show for `Cc1ccc(C)c(S(=O)(=O)N2CCCCC2CCNC(=O)C(=O)NC2CC2)c1` (centres undefined)?
OX1R antag-1: -5; OX1R antag-2: 35*; CHO parental Ca: -18

Results for Cc1cccc(OCC(=O)NNC(=O)c2ccccc2OCc2c(C)noc2C)c1 ?
OX1R antag-1: -14; OX1R antag-2: 5; CHO parental Ca: -21

How did Cc1ccc(NC(=O)c2ccccc2NS(=O)(=O)c2ccc(Cl)s2)cc1 do in these assays?
OX1R antag-1: 15; OX1R antag-2: 46; TRPN1 ag: 27*; CHO parental Ca: -5; TRPML3 agonist: 13*

How did O=[N+]([O-])c1cc2c(cc1/C=N/n1cnnc1)OCO2 do in these assays?
OX1R antag-1: 6; OX1R antag-2: 77*; TRPN1 ag: 1; CHO parental Ca: -6; TRPML3 agonist: 0

How did Cc1ccc2nc(N/N=C/c3ccccc3F)nc(-c3ccccc3)c2c1 do in these assays?
OX1R antag-1: -22; OX1R antag-2: 51*; TRPN1 ag: 0; CHO parental Ca: -22; TRPML3 agonist: 0

How did Cc1c(C(=O)NNC(=O)c2ccccc2O)oc2ccc(Br)cc12 do in these assays?
OX1R antag-1: -3; OX1R antag-2: 8; CHO parental Ca: 64*

Results for O=[N+]([O-])c1ccc2c(c1)/C(=N\O)c1ccccc1-2 ?
OX1R antag-1: -12; OX1R antag-2: 23; TRPN1 ag: 0; CHO parental Ca: -8; TRPML3 agonist: 0

What do the screens show for `CN(C(=O)c1cccnc1)c1nc(-c2ccccc2)cs1`?
OX1R antag-1: 13; OX1R antag-2: 13; TRPN1 ag: 1; CHO parental Ca: 51*; TRPML3 agonist: 0

Results for Cc1cc(C(=O)COC(=O)c2ccc(N)c([N+](=O)[O-])c2)c(C)n1-c1ccc2c(c1)OCO2 ?
OX1R antag-1: 4; OX1R antag-2: 47*; TRPN1 ag: 1; CHO parental Ca: 24; TRPML3 agonist: 1

Results for COc1ccc(CNCC(O)COc2ccc(C(C)(C)c3ccccc3)cc2)cc1 (centres undefined) ?
OX1R antag-1: -9; OX1R antag-2: -9; CHO parental Ca: 36*

How did COc1cccc(NC(=O)Cn2c3ccccc3c3nc4n(c(=O)c32)CCCS4)c1 do in these assays?
OX1R antag-1: 0; OX1R antag-2: 37*; CHO parental Ca: -31

How did COc1ccc(CC(=O)Nc2ccc(S(=O)(=O)Nc3onc(C)c3C)cc2)cc1OC do in these assays?
OX1R antag-1: -5; OX1R antag-2: 9; CHO parental Ca: -4

Results for CC(=O)Nc1ccc(NC(=O)C(C)OC(=O)CCCN2C(=O)c3cccc4cccc(c34)C2=O)cc1 (centres undefined) ?
OX1R antag-1: -4; OX1R antag-2: 74*; CHO parental Ca: -24

What do the screens show for `O=C1Nc2ccccc2C1(O)C/C(=N/O)c1ccccc1` (centres undefined)?
OX1R antag-1: -4; OX1R antag-2: 30; TRPN1 ag: -2; CHO parental Ca: -8; TRPML3 agonist: 1

What do the screens show for `Cc1cc(=O)oc2c(CN3CCCC3)c(O)ccc12`?
OX1R antag-1: -12; OX1R antag-2: 1; CHO parental Ca: -7

How did O=C(COC(=O)/C=C/c1ccc(Br)o1)NCCCN1CCCC1=O do in these assays?
OX1R antag-1: -19; OX1R antag-2: 16; TRPN1 ag: 0; CHO parental Ca: 1; TRPML3 agonist: 1

How did O=C(NCc1ccccc1)c1onc(CSc2ccccc2)c1C(=O)NCC1CC1 do in these assays?
OX1R antag-1: 47; OX1R antag-2: 62; CHO parental Ca: 47*

How did Cc1cccc2c1-c1sc(C(=O)Nc3nccs3)cc1CO2 do in these assays?
OX1R antag-1: -2; OX1R antag-2: 50*; TRPN1 ag: 1; CHO parental Ca: -5; TRPML3 agonist: 1

What do the screens show for `CCOC(=O)c1c(S(=O)(=O)N(C)Cc2ccccc2)c(C)n(C)c1C`?
OX1R antag-1: 8; OX1R antag-2: 13; CHO parental Ca: -5

Results for COc1ccc(C(=O)NCC(c2ccccc2)N2CCCC2)cc1S(=O)(=O)N1CCOCC1 (centres undefined) ?
OX1R antag-1: -15; OX1R antag-2: -1; CHO parental Ca: -4

Results for Cc1cc(C)c(C(=O)C(C)OC(=O)c2ccc(Cl)nc2)cc1C (centres undefined) ?
OX1R antag-1: -39; OX1R antag-2: 8; CHO parental Ca: -24

What do the screens show for `COc1ccc(-n2nc(C(=O)NCC(=O)N3CC(C)CC(C)C3)c3ccccc3c2=O)cc1` (centres undefined)?
OX1R antag-1: -37; OX1R antag-2: 14; CHO parental Ca: -31

Results for CCc1cc2ccc(C)c(C)c2nc1SCC(=O)NNC(=O)c1ccco1 ?
OX1R antag-1: -30; OX1R antag-2: 28; CHO parental Ca: -15
